Consider 1 molecule from paper PMC8985159 (RSC Chemical Biology, 2022).

Data set [1] concerns c-Myc protein levels in PC-3M-luc cells. Kind of data set: Western blot of c-Myc protein levels. Type of data set: cell-based, human. To be noted: 24 h. On the technique in general: Immunoblotting shows a protein as a band on a membrane.
The next data set addresses T1, Sirt1_134-747 (Homo sapiens, UniProt Q96EB6).
T1 sequence (Q96EB6 134-747): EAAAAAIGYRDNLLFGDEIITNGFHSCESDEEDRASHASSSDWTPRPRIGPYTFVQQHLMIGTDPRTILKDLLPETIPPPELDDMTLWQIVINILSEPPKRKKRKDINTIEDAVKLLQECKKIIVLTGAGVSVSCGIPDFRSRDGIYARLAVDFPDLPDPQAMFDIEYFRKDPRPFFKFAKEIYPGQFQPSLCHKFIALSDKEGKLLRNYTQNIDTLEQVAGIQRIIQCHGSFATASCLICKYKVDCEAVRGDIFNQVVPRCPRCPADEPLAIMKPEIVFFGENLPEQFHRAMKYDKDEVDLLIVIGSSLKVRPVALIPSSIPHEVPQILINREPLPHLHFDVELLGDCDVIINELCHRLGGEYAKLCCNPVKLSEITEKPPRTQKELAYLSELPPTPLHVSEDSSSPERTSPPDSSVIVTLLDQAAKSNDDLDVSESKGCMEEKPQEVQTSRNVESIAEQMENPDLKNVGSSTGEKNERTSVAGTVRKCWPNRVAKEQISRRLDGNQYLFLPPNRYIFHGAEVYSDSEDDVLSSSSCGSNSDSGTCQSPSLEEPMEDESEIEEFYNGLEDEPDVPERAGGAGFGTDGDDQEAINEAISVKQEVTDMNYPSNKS
Kind of data set: Sirtuin deacetylation activity assay. It is filed as biochemical.

The next data set deals with human recombinant HDAC1 (Homo sapiens, UniProt Q13547). Kind of data set: HDAC1 activity assay. Type of data set: biochemical. The essentials:
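Enzyme was incubated with serially diluted test compound in DMSO and ZMAL (added from a 126 μM solution) for 90 min at 37 °C. Stop solution (33 μM trichostatin A, 6 mg/mL trypsin) was added, followed by 30 min at 37 °C. Fluorescence read at Ex 390 / Em 460 nm.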

Data set [2] concerns PC-3M-luc cells. The data set can be described thus: Colony Forming Unit. It is filed as cell-based, human. The essentials:
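PC-3M-luc cells were grown in RPMI 1640 with 10% FBS, 2 mM glutamine and 1% pen-strep, then seeded at 250 cells per well. After 2–3 h, test compound or vehicle was added (0.5% DMSO final) and plates were incubated 7 days at 37 °C, 5% CO2. Cells were PBS-washed, fixed in 4% PFA for 20 min at RT and stained with 0.01% crystal violet for 30 min. Colonies were then counted.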

The subject of data set [3] is PC-3M-luc cells. Kind of data set: Migration assay. It is filed as cell-based, human.
For the next data set, the target named is T2, Sirt3_118-395 (Homo sapiens, UniProt Q9NTG7).
T2 sequence (Q9NTG7 118-395): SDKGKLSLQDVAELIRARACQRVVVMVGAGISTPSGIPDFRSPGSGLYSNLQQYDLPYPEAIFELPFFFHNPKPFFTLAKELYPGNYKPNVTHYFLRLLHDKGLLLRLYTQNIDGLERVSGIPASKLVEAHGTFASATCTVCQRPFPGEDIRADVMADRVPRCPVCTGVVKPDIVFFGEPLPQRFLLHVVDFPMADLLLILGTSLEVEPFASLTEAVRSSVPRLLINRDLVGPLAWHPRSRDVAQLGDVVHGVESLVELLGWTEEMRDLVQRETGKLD
Kind of data set: Sirtuin deacetylation activity assay. Type of data set: biochemical.

For data set [4], the target named is T3, N-terminally labelled Nluc-Sirt2 fusion protein (Homo sapiens, UniProt Q8IXJ6).
T3 sequence (Q8IXJ6 50-356): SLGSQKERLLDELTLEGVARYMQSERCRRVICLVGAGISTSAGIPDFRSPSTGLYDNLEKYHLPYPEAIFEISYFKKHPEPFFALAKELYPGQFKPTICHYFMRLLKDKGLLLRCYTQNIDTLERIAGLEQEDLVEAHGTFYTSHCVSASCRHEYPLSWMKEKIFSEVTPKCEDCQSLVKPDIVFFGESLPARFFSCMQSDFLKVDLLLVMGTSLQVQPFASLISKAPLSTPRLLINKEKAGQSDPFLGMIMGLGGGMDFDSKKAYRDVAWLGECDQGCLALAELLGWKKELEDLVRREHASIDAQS
The data set can be described thus: NanoBRET assay, N-terminal Nluc-Sirt2 fusion in HEK293T cells. For orientation: Bioluminescence resonance energy transfer reports proximity on the nanometre scale.

human recombinant HDAC1, sequence (Q13547 whole entry): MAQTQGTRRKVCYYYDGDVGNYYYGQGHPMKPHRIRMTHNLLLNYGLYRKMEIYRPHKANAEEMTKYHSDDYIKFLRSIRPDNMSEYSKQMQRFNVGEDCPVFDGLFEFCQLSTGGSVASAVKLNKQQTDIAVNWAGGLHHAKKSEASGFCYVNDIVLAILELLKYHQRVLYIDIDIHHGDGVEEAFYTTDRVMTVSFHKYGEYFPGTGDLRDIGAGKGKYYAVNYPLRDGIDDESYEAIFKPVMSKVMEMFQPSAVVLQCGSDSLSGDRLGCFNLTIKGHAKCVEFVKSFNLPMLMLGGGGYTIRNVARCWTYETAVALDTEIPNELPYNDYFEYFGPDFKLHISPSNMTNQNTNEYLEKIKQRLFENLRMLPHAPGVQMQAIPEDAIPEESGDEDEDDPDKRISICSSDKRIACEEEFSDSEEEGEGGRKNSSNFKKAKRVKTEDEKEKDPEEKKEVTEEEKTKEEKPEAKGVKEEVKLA

For the molecule `Cc1cc(C)nc(SCC(=O)Nc2ncc(Cc3cccc(OCc4cn(Cc5ccc(OCCN6CCOCC6)cc5)nn4)c3)s2)n1` [Compound 12], the “c-Myc protein levels (in words)” value in data set [1] (10 μM) was “completely absent”. Besides, the “concentration dependence of c-Myc levels” value in data set [1] was “reduced in a concentration-dependent manner”. The IC50 (usually the point on the concentration scale where inhibition reaches its midpoint) against Sirt1_134-747 was above 100 µM; on human recombinant HDAC1, above 100 µM; on Sirt3_118-395 it was above 100 µM; in data set [4] it was 0.098 ± 0.004 µM. In addition, the “effect on colony formation (in words)” value with PC-3M-luc cells [2] is recorded as “Colony formation was almost completely prevented”. Besides, the “concentration-dependent effect on cell migration” value with PC-3M-luc cells [3] is “concentration-dependent inhibition of migration”. The “NanoBRET binding in digitonin permeabilized vs untreated cells” value in data set [4] (digitonin 50 μg mL−1) is “None of the tested compounds revealed significant differences in the NanoBRET signals between permeabilized (digitonin) and untreated cells”.
